# Data: ChEMBL document CHEMBL3244416, “Structural requirements for progestational activity. Synthesis and properties of rac-8alpha,9beta,10alpha,14beta-progesterone” (1979)
# Assays:
# Oryctolagus cuniculus [1] = assay: Progestational activity in rabbit assessed as mean uterine weight at 0.4 mg, sc by Clauberg assay; format: functional
# How it was run: (§1)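 Modified Clauberg assay in rabbits, 2 animals per dose group, with the total dose given by subcutaneous injection. Uterine progestational proliferation was scored histologically by McPhail's method and reported as the range and mean proliferation index. Uterine weight was reported as the group mean.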
# Oryctolagus cuniculus [2] = assay: Progestational activity in rabbit assessed as mean uterine weight at 4 mg, sc by Clauberg assay; format: functional; how it was run: as §1
# Oryctolagus cuniculus [3] = assay: Progestational activity in rabbit assessed as range of proliferation index at 0.4 mg, sc by Clauberg assay relative to control; format: functional; how it was run: as §1
# Oryctolagus cuniculus [4] = assay: Progestational activity in rabbit assessed as range of proliferation index at 4 mg, sc by Clauberg assay relative to control; format: functional; how it was run: as §1
# Oryctolagus cuniculus [5] = assay: Progestational activity in rabbit assessed as mean proliferation index at 0.4 mg, sc by Clauberg assay relative to control; format: functional; how it was run: as §1
# Oryctolagus cuniculus [6] = assay: Progestational activity in rabbit assessed as mean proliferation index at 4 mg, sc by Clauberg assay relative to control; format: functional; how it was run: as §1
# [7] = target: T1, Progesterone receptor (Oryctolagus cuniculus) (UniProt P06186); assay: Displacement of [3H]-progesterone from progesterone receptor in rabbit uterine cytosol relative to progesterone; settings: Uterus
# T1 sequence (whole entry): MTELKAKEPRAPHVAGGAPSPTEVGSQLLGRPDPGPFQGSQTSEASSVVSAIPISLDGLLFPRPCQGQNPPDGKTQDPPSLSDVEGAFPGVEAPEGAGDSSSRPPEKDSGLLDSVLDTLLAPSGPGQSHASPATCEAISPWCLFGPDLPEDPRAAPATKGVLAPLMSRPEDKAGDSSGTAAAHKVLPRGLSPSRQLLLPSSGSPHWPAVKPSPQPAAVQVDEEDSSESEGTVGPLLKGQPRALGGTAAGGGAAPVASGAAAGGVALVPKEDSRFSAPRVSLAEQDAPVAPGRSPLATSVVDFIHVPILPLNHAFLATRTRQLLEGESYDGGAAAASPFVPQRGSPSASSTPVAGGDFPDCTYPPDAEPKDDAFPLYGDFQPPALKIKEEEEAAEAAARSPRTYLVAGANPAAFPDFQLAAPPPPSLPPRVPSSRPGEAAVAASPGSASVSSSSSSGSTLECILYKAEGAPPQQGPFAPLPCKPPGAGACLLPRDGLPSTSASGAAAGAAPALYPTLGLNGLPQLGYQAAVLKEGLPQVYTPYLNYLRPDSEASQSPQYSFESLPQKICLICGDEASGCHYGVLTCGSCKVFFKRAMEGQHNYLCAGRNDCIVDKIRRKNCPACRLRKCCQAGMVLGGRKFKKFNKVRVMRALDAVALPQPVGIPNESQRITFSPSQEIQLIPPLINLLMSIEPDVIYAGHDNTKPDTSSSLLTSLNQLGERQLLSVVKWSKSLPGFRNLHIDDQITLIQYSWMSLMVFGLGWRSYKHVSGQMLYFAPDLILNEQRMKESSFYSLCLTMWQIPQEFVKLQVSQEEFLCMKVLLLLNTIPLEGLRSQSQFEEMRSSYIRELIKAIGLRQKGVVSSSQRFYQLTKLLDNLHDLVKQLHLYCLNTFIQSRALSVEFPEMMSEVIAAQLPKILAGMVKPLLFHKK
# Oryctolagus cuniculus [8] = assay: Progestational activity in rabbit assessed as mean uterine weight at 0.2 mg, sc by Clauberg assay; format: functional; how it was run: as §1
# Oryctolagus cuniculus [9] = assay: Progestational activity in rabbit assessed as mean uterine weight at 0.5 mg, sc by Clauberg assay; format: functional; how it was run: as §1
# Oryctolagus cuniculus [10] = assay: Progestational activity in rabbit assessed as range of proliferation index at 0.2 mg, sc by Clauberg assay relative to control; format: functional; how it was run: as §1
# Oryctolagus cuniculus [11] = assay: Progestational activity in rabbit assessed as range of proliferation index at 0.5 mg, sc by Clauberg assay relative to control; format: functional; how it was run: as §1
# Oryctolagus cuniculus [12] = assay: Progestational activity in rabbit assessed as mean proliferation index at 0.2 mg, sc by Clauberg assay relative to control; format: functional; how it was run: as §1
# Oryctolagus cuniculus [13] = assay: Progestational activity in rabbit assessed as mean proliferation index at 0.5 mg, sc by Clauberg assay relative to control; format: functional; how it was run: as §1
SMILES,Activity (Oryctolagus cuniculus [1]) [g],Activity (Oryctolagus cuniculus [2]) [g],Ratio (Oryctolagus cuniculus [3]),Ratio (Oryctolagus cuniculus [4]),Ratio (Oryctolagus cuniculus [5]),Ratio (Oryctolagus cuniculus [6]),RBA [7] [%],Activity (Oryctolagus cuniculus [8]) [g],Activity (Oryctolagus cuniculus [9]) [g],Ratio (Oryctolagus cuniculus [10]),Ratio (Oryctolagus cuniculus [11]),Ratio (Oryctolagus cuniculus [12]),Ratio (Oryctolagus cuniculus [13])
CC(=O)[C@H]1CC[C@@H]2[C@H]3CCC4=CC(=O)CC[C@@]4(C)[C@@H]3CC[C@]12C (racemic),0.79,1.24,0,1,0,2,2,–,–,–,–,–,–
CC(=O)[C@H]1CC[C@H]2[C@@H]3CCC4=CC(=O)CC[C@]4(C)[C@H]3CC[C@]12C [PROGESTERONE],–,–,–,–,–,–,–,1.49,2.34,0.5,3.5,0.75,3.5
